Source: PubChem BioAssay (several laboratories)
TAAR1 ag – agonists of human TAAR1 | CHO RD-HGA16 TAAR1, Fluo-8 calcium fluorescence; vehicle wells 0%, saturating PEA agonist 100% | AID 624467 | Q96RJ0 | activation, % at 3 µM | hit rate 0.99% among 360,000;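 active = activation above the mean activation of all test compounds in the run plus 3 SD, cut at about 38% in these data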
Target sequence (Q96RJ0 whole entry, looked up): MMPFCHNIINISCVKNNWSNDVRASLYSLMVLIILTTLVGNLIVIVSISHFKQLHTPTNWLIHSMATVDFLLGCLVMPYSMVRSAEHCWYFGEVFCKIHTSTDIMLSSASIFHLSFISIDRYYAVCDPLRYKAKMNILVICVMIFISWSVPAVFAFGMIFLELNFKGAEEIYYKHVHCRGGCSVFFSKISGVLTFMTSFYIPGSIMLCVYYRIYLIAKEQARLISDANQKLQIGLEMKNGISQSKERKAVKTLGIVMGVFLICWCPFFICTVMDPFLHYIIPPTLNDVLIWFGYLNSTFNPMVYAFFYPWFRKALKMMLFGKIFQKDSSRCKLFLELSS
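Test system: RD-HGA16 (CHO) cells co-expressing Gα16 and hTAAR1 | Doses: Single dose, 3 µM | Schedule: 17-24 h seeding, 75 min 37 °C dye, 30 min RT | Evaluation: % activation from peak over basal fluorescence ratio, DMSO-to-PEA scaled | Technique: Kinetic Fluo-8 calcium fluorescence | Benchmarks: Low control DMSO, high control PEA (EC100)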
TAAR1 antagonist – human TAAR1 antagonism; Q96RJ0; CHO RD-HGA16 TAAR1, Fluo-8 calcium fluorescence, antagonist; inhibition, % at 3 µM; hit rate 1.5% among 360,000; AID 624466;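 active = inhibition above a per-plate cutoff, the mean inhibition of test compounds on that plate plus 3 SD, cut at about 49% in these data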;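 also: 0% = DMSO plus EC80 beta-PEA response and 100% = DMSO alone without agonist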
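Assay system: CHO-derived RD-HGA16 cells stably expressing human TAAR1 plus Gα16. Timing: 140 s kinetic read after compound, 140 s after agonist. Technique: kinetic Fluo-8 calcium fluorescence measurement. Measure: % inhibition of agonist calcium response.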
m5-HT2A agonist – activates the mouse 5-HT2A serotonin receptor; P35363; CHO-K1 mHTR2A beta-arrestin complementation, luminescence; percent of 30 µM serotonin response; activation, % at 7.6 µM; hit rate 0.66% among 360,000; AID 624169;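 active = activation above a run cutoff, the mean activation of all tested compounds plus 3 SD, cut at about 14% in these data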;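 also: 0% = plate median of compound wells and 100% = 30 µM serotonin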
MC4R barr agon – human MC4R agonism via beta-arrestin | P32245 | U2OS MC4R beta-arrestin complementation, luminescence; percent of melanotan II response, DMSO zero | activation, % at 8.9 µM | hit rate 0.98% among 360,000;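 active = activation above a per-plate cutoff, the mean activation of sample wells on that plate plus 3 SD, cut at about 8% in these data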
Target sequence (P32245 whole entry, looked up): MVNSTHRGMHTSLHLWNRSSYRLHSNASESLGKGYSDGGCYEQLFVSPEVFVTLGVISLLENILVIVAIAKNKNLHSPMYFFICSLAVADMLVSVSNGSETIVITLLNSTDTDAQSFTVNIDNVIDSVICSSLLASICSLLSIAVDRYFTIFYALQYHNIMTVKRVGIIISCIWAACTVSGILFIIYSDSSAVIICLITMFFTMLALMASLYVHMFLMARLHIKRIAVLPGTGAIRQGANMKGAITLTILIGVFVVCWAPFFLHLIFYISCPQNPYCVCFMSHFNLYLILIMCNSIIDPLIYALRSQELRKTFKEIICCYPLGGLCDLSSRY
MC4R antag cAMP – blocks human MC4R cAMP signaling. MC4R-expressing cells, MTII-stimulated cAMP, LANCE TR-FRET. inhibition, % at 6.5 µM. hit rate 0.48% among 360,000. AID 540295;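 active = inhibition above its plate's cutoff, the mean of tested wells on that plate plus 3 SD, cut at about 29% in these data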;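 also: 0% = Melanotan II alone and 100% = Melanotan II plus saturating MCL0020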
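material = U2OS cells stably expressing human melanocortin 4 receptor (MC4R) | also added = Melanotan II challenge | dosing = single nominal compound dose of 6.5 µM | detection = TR-FRET with Eu-cAMP and labeled anti-cAMP, 671 nm | replication = singlicate | timing = compound 30 min, challenge 1 h, detection 1 h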
B2AR ag – activates human beta-2 adrenergic receptor causing internalization | P07550 | Am2.2-beta2AR cells, FAP receptor internalization, flow cytometry | response, % (concentration not given with the values) | hit rate 0.43% among 340,000 | AID 504454;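 active = response above a set limit, near 3 SD of response in nonfluorescent compounds, cut at about 42% in these data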
TAAR1 ag confirm – confirmation of human TAAR1 agonists. shares compounds with TAAR1 ag. CHO RD-HGA16 TAAR1, Fluo-8 calcium fluorescence; scaled: DMSO 0%, maximal phenethylamine 100%. activation, % at 3 µM. hit rate 82% among 2,400;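 active = activation above a cutoff set at the run's mean compound activation plus 3 SD, cut at about 39% in these data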
Ga16 ag counter – counter-screen for TAAR1 agonists: nonselective agonists in parental cells. hit rate 50% among 2,400. CHO-Ga16 parental, Fluo-8 calcium fluorescence; normalized to maximal ATP response, DMSO zero. activation, % at 3 µM. shares compounds with TAAR1 ag. AID 651787;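 active = activation above the run cutoff, the mean activation over all tested wells plus 3 SD, cut at about 12% in these data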;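 also: 0% = DMSO wells and 100% = maximal ATP response on the peak over basal ratio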
TAAR1 desens – human TAAR1 agonist that also desensitizes the receptor | CHO RD-HGA16 hTAAR1, Fluo-8 calcium, beta-PEA response inhibition | AID 651951 | shares compounds with TAAR1 ag | hit rate 46% among 2,400 | inhibition, % at 3 µM;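 active = inhibition above the run cutoff, the mean inhibition of all test compounds plus 3 SD, cut at about 49% in these data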;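 also: beta-PEA stimulus applied at its EC80; loss of beta-PEA calcium signal after compound pretreatment read as receptor desensitization; 0% = DMSO with beta-PEA at EC80 and 100% = DMSO alone without agonist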
Ga16 antag count – nonselective Ga16 antagonism, counter-screen | shares compounds with TAAR1 ag | CHO-Ga16 ATP-induced calcium, Fluo-8 fluorescence | inhibition, % at 3 µM | hit rate 39% among 2,400;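 active = inhibition above the plate's mean compound inhibition plus 3 SD, computed per plate, cut at about 22% in these data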;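 also: 0% = EC80 ATP with DMSO and 100% = DMSO wells without ATP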
Active calls of the source: *; . = not tested or not shown. A selection: hits, their analogues and other compounds. The true share with any hit is near 4.3%.

SMILES	TAAR1 ag	TAAR1 antagonist	m5-HT2A agonist	MC4R barr agon	MC4R antag cAMP	B2AR ag	TAAR1 ag confirm	Ga16 ag counter	TAAR1 desens	Ga16 antag count
O=C(CSc1nnc(SCc2ccccc2)s1)N/N=C/C=C\c1ccco1	-2	-2	3	-1	3	0	.	.	.	.
COc1ccc(/C=C/C(=O)NC(=S)NNC(=O)c2c(-c3ccccc3)noc2C)cc1	93*	49*	-3	-6	7	9	68*	66*	52*	52*
COc1ccccc1CC(=O)NCCc1ccccc1	69*	15	-4	-2	1	-2	85*	2	77*	5
Cc1nc2ccccc2c(=O)n1/N=C/c1ccc(O)cc1	11	-11	8	0	0	-12	.	.	.	.
Cc1ccc(-c2cc(C(=O)Nc3ccccc3C)c3ccccc3n2)o1	12	18	-4	0	0	11	.	.	.	.
COc1cc(CN2CCc3ccccc3C2)ccc1O	.	.	-6	-1	-3	-4	.	0	.	4
N#Cc1nc(-c2ccco2)oc1N1CCc2ccccc2C1	73*	-1	-4	-2	-9	-12	45*	3	6	5
CCOC(=O)c1c(C)[nH]c(C)c1S(=O)(=O)N1c2ccccc2CC1C (configuration not stated)	49*	-16	-3	-1	2	7	25	6	0	-4
Cc1nn(CCCC(=O)NCCc2ccccc2)c(=O)c2nccn12	44*	-34	-2	-1	7	-12	66*	3	6	7
COc1cc(/C=C2\SC(=O)N(CCN)C2=O)ccc1OS(=O)(=O)c1cc(C)ccc1C	54*	-3	-1	5	5	23	72*	29*	57*	18
FC(F)(F)c1cccc(Cn2c3[n+](c4ccc(C(F)(F)F)cc42)CCCCC3)c1	1	-24	-1	0	14	-4	.	.	.	.
CC(=O)N1CCc2cc(C(=O)CN3CCC(C)CC3)ccc21	1	-10	2	-1	1	5	.	.	.	.
COc1cc(OC)c2c(-c3ccccc3)cc(=O)oc2c1C(CCN1CCCCC1)c1ccc2c(c1)OCO2 (configuration not stated)	43*	13	-4	2	7	22	45*	12*	20	16
O=c1cnnc(Nc2ccc(F)cc2)[nH]1	46*	25	2	-4	-1	6	57*	2	3	4
Cc1ccc(C)c(NC(=O)N2CCCCCC2)c1	2	-29	-7	4	1	5	.	.	.	.
COc1ccc(OCC(=O)NNC(=O)C2CCN(c3ncnc4sc(C)c(C)c34)CC2)cc1	10	29	2	-1	1	6	.	.	.	.
Cc1n[nH]c(C)c1N1C(=O)c2cccc3c(N4CCCCCC4)ccc(c23)C1=O	148*	82*	7	0	9	-154	88*	119*	74*	82*
CC(C)=NNc1nc2c(c(=O)[nH]c(=O)n2C)n1CCc1ccccc1	47*	-13	0	-2	1	1	37	2	3	18
CSc1nnc(C(C)(C)C)c(=O)n1/N=C/c1ccccc1	22	-25	-1	5	14	2	.	.	.	.
Cc1ccc(C(=O)Nc2ccc(S(=O)(=O)N3CCOCC3)cc2)cc1	12	-2	-4	0	-8	5	.	.	.	.
COc1cc(CNCCc2ccccc2)cc(Br)c1OCC(=O)Nc1ccccc1C	88*	59*	-2	8.6*	-3	25	92*	21*	76*	34*
c1ccc(SCCN2CCc3ccccc3C2)cc1	70*	-6	-6	2	-4	14	80*	-1	37	1
O=c1[nH]nc(Br)c(=O)n1C(c1ccccc1)c1ccccc1	71*	16	5	2	-1	-1	47*	26*	18	10
c1ccc2c(c1)CCCC2C1=NCCN1 (configuration not stated)	91*	92*	-4	0	8	6	93*	0	97*	11
COc1ccccc1-n1c(SCC(N)=O)nnc1-c1ccc(S(=O)(=O)N2CCCCC2)cc1	52*	-4	4	-1	18	13	27	9	20	24*
SMILES	TAAR1 ag	TAAR1 antagonist	m5-HT2A agonist	MC4R barr agon	MC4R antag cAMP	B2AR ag	TAAR1 ag confirm	Ga16 ag counter	TAAR1 desens	Ga16 antag count
S=C1SCN(CCc2ccccc2)CN1CCc1ccccc1	82*	86*	9	1	9	.	90*	5	92*	15
Cc1cc(N/N=C/c2ccccc2O)c2ccccc2n1	.	.	-7	0	-4	4	.	3	.	13
COc1ccc2cc(C(=O)N/N=C/c3sc4ccccc4c3O)ccc2c1	108*	28	-3	-3	-6	2	49*	57*	44	53*
Cc1ccc(C)c(C(O)c2ncc(-c3cccc(C(F)(F)F)c3)[nH]2)c1 (configuration not stated)	66*	66*	-6	5	5	.	58*	45*	34	33*
c1cc2c(cc1C1CCCCC1)c1c3n2CCN=C3CCC1	66*	44	4	1	4	15	59*	24*	39	17
CC(C)CCNC(=O)CN(CC1CCCO1)C(=O)CCC(=O)Nc1nccs1 (configuration not stated)	10	0	1	1	-3	-9	.	.	.	.
Nc1nc(N)c(N=O)c(Nc2ccc(Cl)c(Cl)c2)n1	109*	10	-2	.	.	.	136*	58*	71*	4
O=C(NNC(=O)c1ccc(O)c(Cl)c1)c1cccc(S(=O)(=O)N2CCOCC2)c1	2	-22	3	1	6	7	.	.	.	.
O=c1ccn2c(n1)SC(c1ccccc1)C2 (configuration not stated)	1	-13	11	1	6	.	.	.	.	.
